The source of these data is PubChem BioAssay.

The source made the active and inactive calls. Rule as the data show it, unless noted: active = inhibition above about 30%; inactive = the rest.

In general, viability refers to a read-out of living cells in per cent, often relative to untreated cells. One may read the inhibition as the change of the read-out against control, counted positive when it falls.

Test [1] is described as follows: reduced viability of SK-BR-3 breast cancer cells – cell-based, 24 h, human, pilot screen (AID 572;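 active = viability at or below 10% of carrier control in both of two separate runs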;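 also: compound exposure lasted between 18 and 24 h rather than exactly 24 h; 100% = carrier-treated control wells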). Conditions: SK-BR-3 viability, CellTiter-Glo luminescence, at 10 µM, stronger effect = lower value. A general note: In ATP-based viability assays light output follows the ATP content of the culture.
The nature of test [2]: HUVEC growth inhibition – cell-based, human, primary screen (AID 575;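 active = viability at or below 30% in both replicate assays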;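 also: 100% = median of untreated cell wells with 0.1% DMSO on each plate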). Conditions: HUVEC proliferation, CellTiter-Glo luminescence, 72 h; at 10 µM; stronger effect = lower value. In a few lines: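 System: primary human umbilical vein endothelial cells; Quantity: 1250 endothelial cells in each well; Buffer or medium: supplemented EBM, 2% fetal bovine serum; Doses: one dose, 10 µM final, 0.1% DMSO; Incubation: 72 h compound incubation; Technique: ATP-based CellTiter-Glo luminescent read; Evaluation: percent of median DMSO-control luminescence; Controls: vehicle and MePR control wells.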

A short description of test [3]: H69AR cell proliferation blockers – human, duplicate replicates, primary screen (AID 580;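 active = viability at or under a set limit in both replicates, limit being median viability minus 3 SD, cut at about 48% in these data, passing the limit was not always enough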;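 also: 100% = mean luminescence of untreated wells and 0% = no signal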). The conditions noted are these: H69AR lung tumor cells viability, ATP luminescence, 72 h; at 10 µM; stronger effect = lower value.
A short description of test [4]: MRP1 drug-resistance reversers in H69AR cells – cell-based, doxorubicin co-treatment, pilot screen (AID 601;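 active = viability loss from added drug above about 55%, and viability with drug at most 40%, in both replicates, limit read from the data, passing the limit was not always enough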). Conditions: CellTiter-Glo, 72 h, at 10 µM; for differential viability (reversal): stronger effect = higher value.
A short description of test [5]: yeast transport mutant growth inhibition pilot in 384-well plates, post-Golgi transport modulator project (AID 636; in the data active = inhibition above about 31%). Conditions: absorbance 615 nm, about 18 h, stronger effect = higher value.
The nature of test [6]: growth suppression of yeast trafficking mutant, preliminary HTS, modulators of trafficking downstream of Golgi apparatus project, 1536-format plate, OD 615 nm (AID 637). The conditions noted are these: yeast transport mutant growth, absorbance 615 nm, 18 h; stronger effect = higher value.
The mark [7] stands for this setting: H69AR cells + 2 uM doxorubicin, measured here: viability with 2 uM doxorubicin, stronger effect = lower value.
Where [8] appears, read: H69AR cells, compound alone cytotoxicity.

For `COc1ccc(-n2ncc3c(NCc4cccs4)ncnc32)cc1`, the viability was 120% (inactive) in test [1]; 90.5% (inactive) in test [2]; 73.3% (inactive) in test [3]; 55.8% in test [4] (setting [7]); 73.3% in test [4] (setting [8]). Also, the differential viability (reversal) in test [4] (H69AR cells + 2 uM doxorubicin) was 17.6% (inactive). In addition, the inhibition in test [5] is -6.71% (inactive); in test [6] it was -1.64% (inactive).

As for `CCN(CC)c1nc(N(CC)CC)[nH]c(=O)n1`, the viability in test [1] was 112% (inactive); in test [2] it was 110% (inactive); in test [3] it was 94.7% (inactive); in test [4] (setting [7]), 92.6%; in test [4] (setting [8]) it was 94.7%. For the same compound, in test [4] (H69AR cells + 2 uM doxorubicin), the differential viability (reversal) is 2.19% (inactive). For the same compound, the inhibition is -4.94% (inactive) in test [5] and 6.72% (inactive) in test [6].

Take `CCN(CC)CCN1C(=O)C(=O)/C(=C(/O)c2ccc(OC(C)C)cc2)C1c1ccncc1` (centres undefined): the viability in test [1] is 133% (inactive); in test [2], 112% (inactive); in test [3], 91.1% (inactive); in test [4] (setting [7]), 84.5%; in test [4] (setting [8]) it was 91.1%. The differential viability (reversal) in test [4] (H69AR cells + 2 uM doxorubicin) was 6.59% (inactive). The inhibition was -6.76% (inactive) in test [5] and 3.09% (inactive) in test [6].

With `CCOC(=O)Cn1nnnc1CN(Cc1ccc(OC)cc1)Cc1cc2cc(C)ccc2[nH]c1=O`, the viability was 101% (inactive) in test [1]; 101% (inactive) in test [2]; 94.3% (inactive) in test [3]; 94.9% in test [4] (setting [7]); 94.3% in test [4] (setting [8]). In test [4] (H69AR cells + 2 uM doxorubicin), the differential viability (reversal) is -0.605% (inactive). For the same compound, the values for the inhibition in test [5] and in test [6] were -1.33% (inactive) and 4.55% (inactive), respectively.

Take `CCCS(=O)(=O)N1CCCC(C(=O)NC2CCCC(C)C2C)C1` (centres undefined): the viability in test [1] was 101% (inactive); in test [2] it was 113% (inactive); in test [3] it was 94.8% (inactive); in test [4] (setting [7]), 85.8%; in test [4] (setting [8]), 94.8%. In addition, the differential viability (reversal) in test [4] (H69AR cells + 2 uM doxorubicin) is 8.93% (inactive). The inhibition in test [5] is -2.73% (inactive); in test [6], -3.28% (inactive).

In the case of `CCCOc1cccc(C(=O)Nc2cc(NC(=O)c3ccco3)ccc2OC)c1`, the viability was 88% (inactive) in test [1]; 85.1% (inactive) in test [2]; 85% (inactive) in test [3]; 91.1% in test [4] (setting [7]); 85% in test [4] (setting [8]). For the same compound, the differential viability (reversal) in test [4] (H69AR cells + 2 uM doxorubicin) was -6.07% (inactive). Moreover, the inhibition is -3.78% (inactive) in test [5] and -2.55% (inactive) in test [6].

`CCOC(=O)c1cccc(NC(=O)CSc2nnc(-c3cccnc3)n2C)c1`: the viability is 99% (inactive) in test [1]; 107% (inactive) in test [2]; 98.3% (inactive) in test [3]; 92.7% in test [4] (setting [7]); 98.3% in test [4] (setting [8]). The differential viability (reversal) in test [4] (H69AR cells + 2 uM doxorubicin) was 5.64% (inactive). The results for the inhibition in test [5] and in test [6] were -3.38% (inactive) and -0.73% (inactive), respectively.

On to `COCCn1nnnc1CN1CCC(Cc2ccccc2)CC1`, for which the viability was 134% (inactive) in test [1]; 102% (inactive) in test [2]; 95.3% (inactive) in test [3]; 90.1% in test [4] (setting [7]); 95.3% in test [4] (setting [8]). Also, the differential viability (reversal) in test [4] (H69AR cells + 2 uM doxorubicin) was 5.17% (inactive). For the same compound, the values for the inhibition in test [5] and in test [6] were -3.84% (inactive) and 4.68% (inactive), respectively.

Take `COc1ccc(C2/C(=C(/O)c3ccccc3)C(=O)C(=O)N2c2ncccn2)cc1OC` (centres undefined): the viability in test [1] is 105% (inactive); in test [2] it was 101% (inactive); in test [3], 108% (inactive); in test [4] (setting [7]), 99.1%; in test [4] (setting [8]), 108%. In test [4] (H69AR cells + 2 uM doxorubicin), the differential viability (reversal) was 8.68% (inactive). For the same compound, the figures for the inhibition in test [5] and in test [6] were -4.59% (inactive) and -2.55% (inactive), respectively.

With `O=c1[nH]c2cc3c(cc2cc1C(c1nnnn1C1CCCCC1)N1CCSCC1)OCCO3` (centres undefined), the viability in test [1] is 97% (inactive); in test [2] it was 93.1% (inactive); in test [3], 98.8% (inactive); in test [4] (setting [7]) it was 100%; in test [4] (setting [8]), 98.8%. In addition, the differential viability (reversal) in test [4] (H69AR cells + 2 uM doxorubicin) was -1.53% (inactive). Also, the inhibition in test [5] was -0.81% (inactive); in test [6], 1.45% (inactive).

Turning to `COC(=O)CSc1nnc(CSc2nc(C)cc(C)n2)n1Cc1ccco1`, the viability in test [1] is 81% (inactive); in test [2] it was 104% (inactive); in test [3] it was 99.8% (inactive); in test [4] (setting [7]) it was 75.5%; in test [4] (setting [8]), 99.8%. Besides, the differential viability (reversal) in test [4] (H69AR cells + 2 uM doxorubicin) was 24.3% (inactive). In addition, the inhibition in test [5] is -4.53% (inactive); in test [6], -7.27% (inactive).

Take `COc1ccc(S(=O)(=O)NCCSCc2ccco2)cc1Cl`: the viability in test [1] was 48% (inactive); in test [2] it was 102% (inactive); in test [3], 92.4% (inactive); in test [4] (setting [7]), 91.3%; in test [4] (setting [8]) it was 92.4%. Also, the differential viability (reversal) in test [4] (H69AR cells + 2 uM doxorubicin) is 1.13% (inactive). Also, the results for the inhibition in test [5] and in test [6] were -6.3% (inactive) and 4% (inactive), respectively.

Turning to `N#CC1=C(N)Oc2c(ccc3cccnc23)C1c1cccnc1` (centres undefined), the viability is 111% (inactive) in test [1]; 60% (inactive) in test [2]; 15.1% (active) in test [3]; 26% in test [4] (setting [7]); 15.1% in test [4] (setting [8]). Besides, the differential viability (reversal) in test [4] (H69AR cells + 2 uM doxorubicin) was -10.9% (inactive). Further, the figures for the inhibition in test [5] and in test [6] were -7.53% (inactive) and 5% (inactive), respectively.

`Cc1ccc2nc3c(cc2c1)CN(Cc1ccco1)C(=NCC1CCCO1)S3` (centres undefined): the viability in test [1] was 100% (inactive); in test [2], 65.6% (inactive); in test [3], 7.64% (active); in test [4] (setting [7]), 9.57%; in test [4] (setting [8]) it was 7.64%. Besides, the differential viability (reversal) in test [4] (H69AR cells + 2 uM doxorubicin) is -1.93% (inactive). The inhibition in test [5] is 9.33% (inactive); in test [6], -0.18% (inactive).

As for `CCN(CC(=O)NC1CCS(=O)(=O)C1)C(=O)C(c1ccccc1)c1ccccc1` (centres undefined), the viability is 119% (inactive) in test [1]; 102% (inactive) in test [2]; 102% (inactive) in test [3]; 88.2% in test [4] (setting [7]); 102% in test [4] (setting [8]). Also, the differential viability (reversal) in test [4] (H69AR cells + 2 uM doxorubicin) was 14.2% (inactive). Moreover, the inhibition was -5.14% (inactive) in test [5] and -2.91% (inactive) in test [6].

`COc1cc(C(=O)N2CCCC(c3nc(-c4cccs4)no3)C2)cc(OC)c1OC` (centres undefined): the viability is 90.5% (inactive) in test [1]; 94.2% (inactive) in test [2]; 89.7% (inactive) in test [3]; 69.4% in test [4] (setting [7]); 89.7% in test [4] (setting [8]). Besides, the differential viability (reversal) in test [4] (H69AR cells + 2 uM doxorubicin) is 20.3% (inactive). Further, the inhibition is -1.05% (inactive) in test [5] and 16% (inactive) in test [6].

For `CCOc1ccc(NC(=O)COC(=O)Cn2cnnn2)cc1OCC`, the viability in test [1] was 86% (inactive); in test [2], 106% (inactive); in test [3], 107% (inactive); in test [4] (setting [7]), 108%; in test [4] (setting [8]) it was 107%. Further, in test [4] (H69AR cells + 2 uM doxorubicin), the differential viability (reversal) was -0.92% (inactive). Besides, the figures for the inhibition in test [5] and in test [6] were 1.23% (inactive) and -0.36% (inactive), respectively.

As for `Cc1ccc(CS(=O)(=O)Cc2ccc(C(=O)NCc3ccccn3)o2)cc1`, the viability was 95% (inactive) in test [1]; 99.8% (inactive) in test [2]; 99.4% (inactive) in test [3]; 90.4% in test [4] (setting [7]); 99.4% in test [4] (setting [8]). The differential viability (reversal) in test [4] (H69AR cells + 2 uM doxorubicin) is 9% (inactive). Also, the inhibition is -1.87% (inactive) in test [5] and -0.18% (inactive) in test [6].
